From PubChem BioAssay
Activity calls are given as the source filed them.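 How the source made its calls, unless noted: active means viability loss from added drug above about 55%, and viability with drug at most 40%, in both replicates (limit read from the data, passing the limit was not always enough); inconclusive means both conditions met in only one replicate; inactive means neither replicate meets both conditions.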

Experiments:
[1] = reducers of endogenous Her2 protein level, primary screen, SKBR3 breast tumor cells, AlphaScreen, ATP viability (AID 461;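 active means Her2 level under about 52% in both replicate screens, with viability over 70% of control, limit read from the data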;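 on Her2 level: lower value means less Her2 protein in the cells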;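 on viability: percent of carrier control wells set as 100% viability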); conditions: 18-24 h, measured here: SKBR3 viability, ATP luminescence, at 10 µM
[2] = target: Receptor tyrosine-protein kinase erbB-2 (Homo sapiens) (UniProt P04626); assay: as above; conditions: 18-24 h, at 10 µM, stronger effect = lower value
[3] = SK-BR-3 cell growth inhibitors, pilot screen, 24 h, human (AID 572;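 active means viability at or below 10% of carrier control in both of two separate runs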;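 further: compound exposure lasted between 18 and 24 h rather than exactly 24 h; 100% = carrier-treated control wells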); conditions: SK-BR-3 viability, CellTiter-Glo luminescence, at 10 µM, stronger effect = lower value
[4] = HUVEC growth inhibition – cell-based, human, primary screen (AID 575;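 active means viability at or below 30% in both replicate assays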;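 further: 100% = median of untreated cell wells with 0.1% DMSO on each plate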); conditions: HUVEC proliferation, CellTiter-Glo luminescence, 72 h; at 10 µM; stronger effect = lower value
Procedure, shortened: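 material = primary HUVEC, no more than 12 passages | input = 1250 cells per well | controls = vehicle and MePR control wells | measured by = CTG luminescence | times = 72 h compound incubation | format = collagen-coated 384-well format | read-out = % viability vs DMSO wells | doses = single 10 µM dose, 0.1% DMSO, from 5x medium stock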

[5] = growth inhibitors of H69AR lung tumor, primary screen, human, duplicate replicates (AID 580;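 active means viability at or under a set limit in both replicates, limit being median viability minus 3 SD, cut at about 48% in these data, passing the limit was not always enough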;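 further: 100% = mean luminescence of untreated wells and 0% = no signal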); conditions: H69AR lung tumor cells viability, ATP luminescence, 72 h; at 10 µM; stronger effect = lower value
[6] = reversal of MRP1-mediated doxorubicin resistance, pilot screen, H69AR cells, doxorubicin co-treatment (AID 601); conditions: CellTiter-Glo, 72 h, at 10 µM; for differential viability (reversal): stronger effect = higher value
[7] = 384-well plate pilot, post-Golgi transport modulator project, inhibition of yeast transport mutant growth (AID 636; in the data active means inhibition above about 31%); conditions: absorbance 615 nm, about 18 h, stronger effect = higher value
[8] = growth suppression of yeast trafficking mutant, preliminary HTS, modulators of trafficking downstream of Golgi apparatus project, 1536-format plate, OD 615 nm (AID 637; in the data active means inhibition above about 30%); conditions: yeast transport mutant growth, absorbance 615 nm, 18 h; stronger effect = higher value
[9] = H69AR cells + 2 uM doxorubicin, measured here: viability with 2 uM doxorubicin, stronger effect = lower value
[10] = H69AR cells, compound alone cytotoxicity

Chain of Receptor tyrosine-protein kinase erbB-2 (Homo sapiens) (P04626 whole entry, looked up): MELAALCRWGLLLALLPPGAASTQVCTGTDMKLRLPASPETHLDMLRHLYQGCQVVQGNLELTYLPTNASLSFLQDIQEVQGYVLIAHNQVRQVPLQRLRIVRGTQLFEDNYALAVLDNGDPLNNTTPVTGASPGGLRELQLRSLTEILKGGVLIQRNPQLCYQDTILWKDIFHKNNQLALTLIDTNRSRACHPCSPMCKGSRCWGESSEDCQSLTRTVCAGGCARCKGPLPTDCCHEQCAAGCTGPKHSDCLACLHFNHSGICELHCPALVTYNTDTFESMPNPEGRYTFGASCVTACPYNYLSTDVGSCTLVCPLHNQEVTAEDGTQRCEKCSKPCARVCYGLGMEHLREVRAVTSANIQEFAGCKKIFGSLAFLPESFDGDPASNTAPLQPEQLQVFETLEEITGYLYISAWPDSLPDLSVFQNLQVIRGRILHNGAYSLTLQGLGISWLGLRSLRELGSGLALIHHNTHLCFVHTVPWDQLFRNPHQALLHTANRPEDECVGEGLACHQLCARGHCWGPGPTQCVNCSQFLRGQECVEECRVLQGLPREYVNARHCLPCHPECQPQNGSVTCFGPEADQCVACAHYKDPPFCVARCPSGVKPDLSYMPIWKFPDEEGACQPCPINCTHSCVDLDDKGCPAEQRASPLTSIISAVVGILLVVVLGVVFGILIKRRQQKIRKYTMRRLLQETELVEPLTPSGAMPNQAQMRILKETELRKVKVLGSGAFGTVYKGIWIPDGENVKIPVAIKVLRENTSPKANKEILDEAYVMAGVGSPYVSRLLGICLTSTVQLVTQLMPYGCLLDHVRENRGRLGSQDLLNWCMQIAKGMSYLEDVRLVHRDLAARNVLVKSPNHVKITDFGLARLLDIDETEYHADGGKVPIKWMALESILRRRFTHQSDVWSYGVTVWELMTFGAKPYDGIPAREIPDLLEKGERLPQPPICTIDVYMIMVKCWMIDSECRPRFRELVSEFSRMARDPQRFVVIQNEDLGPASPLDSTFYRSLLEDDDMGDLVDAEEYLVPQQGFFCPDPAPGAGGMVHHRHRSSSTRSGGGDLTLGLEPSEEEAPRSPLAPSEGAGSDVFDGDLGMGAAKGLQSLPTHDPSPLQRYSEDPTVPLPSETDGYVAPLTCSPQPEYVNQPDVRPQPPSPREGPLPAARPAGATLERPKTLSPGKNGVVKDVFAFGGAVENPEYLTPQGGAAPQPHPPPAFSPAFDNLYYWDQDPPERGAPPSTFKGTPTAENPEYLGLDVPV

| Structure (SMILES) | viability [1] | Her2 level [2] | viability [3] | viability [4] | viability [5] | differential viability (reversal) ([6]; H69AR cells + 2 uM doxorubicin) | viability [6, 9] | viability [6, 10] | inhibition [7] | inhibition [8] |
| --- | --- | --- | --- | --- | --- | --- | --- | --- | --- | --- |
| CCOC(=O)c1c(C)[nH]c(C(=O)CSc2nc3ccccc3o2)c1C | 85.5% | 85% (inactive) | 85.5% (inactive) | 88.6% (inactive) | 73.3% (inactive) | -18.9% (inactive) | 92.2% | 73.3% | -1.15% (inactive) | -5.17% (inactive) |
| O=C(CSc1nnc(COc2ccc(Cl)cc2)o1)N1CCN(c2ccccc2)CC1 | 100% | 83% (inactive) | 100% (inactive) | 57% (inactive) | 90.2% (inactive) | -2.18% (inactive) | 92.4% | 90.2% | -3.2% (inactive) | 3.11% (inactive) |
| CCCOc1ccc(/C(O)=C2/C(=O)C(=O)N(CCCOC)C2c2ccncc2)cc1 (stereo not given) | 98% | 84% (inactive) | 98% (inactive) | 110% (inactive) | 94.5% (inactive) | 7.81% (inactive) | 86.7% | 94.5% | -9.46% (inactive) | 3.67% (inactive) |
| COc1ccc2[nH]c(=O)c(CN(C(=O)c3ccncc3)C(C)C)cc2c1 | 96% | 108% (inactive) | 96% (inactive) | 113% (inactive) | 98.5% (inactive) | 4.29% (inactive) | 94.2% | 98.5% | -3.12% (inactive) | 4% (inactive) |
| CC1C=CC(C)C(C(=O)O)C1C(=O)O (stereo not given) | 103% | 93% (inactive) | 103% (inactive) | 97.6% (inactive) | 93% (inactive) | -5.29% (inactive) | 98.3% | 93% | -0.65% (inactive) | -5.67% (inactive) |
| CCN(CC)c1nc2nonc2nc1N(CC)CC | 101% | 92% (inactive) | 101% (inactive) | 110% (inactive) | 104% (inactive) | 4.4% (inactive) | 99.2% | 104% | -6.53% (inactive) | 3.17% (inactive) |
| CC(=O)Nc1ccc(S(=O)(=O)Nc2nc3ccccc3nc2N2CCCC2)cc1 | 99.5% | 98% (inactive) | 99.5% (inactive) | 93.7% (inactive) | 92.3% (inactive) | -8.08% (inactive) | 100% | 92.3% | -7.87% (inactive) | 3.61% (inactive) |
| CCCC(=O)N(c1ccc2oc(=O)sc2c1)S(=O)(=O)c1ccccc1 | 75.5% | 78.5% (inactive) | 75.5% (inactive) | 78.3% (inactive) | 60% (inactive) | -20.9% (inactive) | 80.9% | 60% | -2.86% (inactive) | -3.81% (inactive) |
| CCOC(=O)/N=C(/NC(=O)Nc1ccc(C(=O)OCC)cc1)OC | 99.5% | 75.5% (inactive) | 99.5% (inactive) | 83.7% (inactive) | 96.5% (inactive) | 14.8% (inactive) | 81.8% | 96.5% | -5.54% (inactive) | 5.4% (inactive) |
| OC(CNCC1COc2ccccc2O1)COCc1cccs1 (stereo not given) | 98% | 89.5% (inactive) | 98% (inactive) | 87.5% (inactive) | 83.1% (inactive) | 0.95% (inactive) | 82.1% | 83.1% | -2.08% (inactive) | -7.94% (inactive) |
| CCOCCCNS(=O)(=O)c1ccc2c(c1)oc(=O)n2CC(=O)OCC | 107% | 98.5% (inactive) | 107% (inactive) | 104% (inactive) | 94.3% (inactive) | -8.29% (inactive) | 103% | 94.3% | -4.74% (inactive) | -1.27% (inactive) |
| O=c1oc2ccccc2c(O)c1C=NCc1ccccn1 | 88% | 93.5% (inactive) | 88% (inactive) | 67.6% (inactive) | 76.8% (inactive) | -10.5% (inactive) | 87.3% | 76.8% | -8.11% (inactive) | -5.57% (inactive) |
| O=C(c1c(F)cccc1F)N(Cc1ccccn1)C1CCCC1 | 78% | 108% (inactive) | 78% (inactive) | 106% (inactive) | 93.6% (inactive) | 4.68% (inactive) | 88.9% | 93.6% | 3.6% (inactive) | 26.3% (inactive) |
| O=C(O)CCCCCNc1nc(=S)[nH]c2ccccc12 | 107% | 99% (inactive) | 107% (inactive) | 99.7% (inactive) | 89.3% (inactive) | 10.3% (inactive) | 79% | 89.3% | -5.92% (inactive) | -1.59% (inactive) |
| CC(=O)Nc1ccc(Oc2ccc3nc(C)[nH]c3c2)cc1 | 97.5% | 93.5% (inactive) | 97.5% (inactive) | 113% (inactive) | 95.4% (inactive) | -9.67% (inactive) | 105% | 95.4% | -6.58% (inactive) | -10.3% (inactive) |
| CC(=O)Nc1c(C(=O)C2CC2)oc2ccccc12 | 102% | 124% (inactive) | 102% (inactive) | 96.9% (inactive) | 90.2% (inactive) | 7.75% (inactive) | 82.5% | 90.2% | -5.33% (inactive) | -5.4% (inactive) |
